“And” between values parts separate entries of the source, which are not always exact repeats. Identical values can stand only once.
Experiments:
Leishmania donovani = experiment: In vitro inhibitory concentration against Leishmania donovani intracellular amastigotes; type: functional, organism-based
Method in brief: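 CD1 mouse starch-induced peritoneal macrophages in RPMI1640 + 10% HIFCS, 37 °C, 5% CO₂, infected with hamster-spleen L. donovani MHOM/ET/67/L82 amastigotes (5:1); after 24 h drug exposure for 5 days, overlay replaced day 3, top concentration 30 μg/mL, quadruplicates. Methanol-fixed, Giemsa-stained, scored microscopically; ED₅₀ by curve fitting; Pentostam positive control.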

[1] = In vitro inhibitory concentration against Trypanosoma cruzi intracellular amastigotes; type: functional, cell-based
Leishmania amazonensis [2] = experiment: In vitro inhibitory concentration against Leishmania amazonensis promastigotes; type: functional, organism-based
Method in brief: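 L. amazonensis MHOM/BR/75/Josefa promastigotes (mouse-passaged) in Warren's medium with 10% fetal bovine serum at 25 °C; exponential-phase cells incubated with compound 96 h, counted by Neubauer hemocytometer. IC₅₀ from I = Imax·C/(IC₅₀+C), Imax 100%.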

Leishmania amazonensis [3] = experiment: In vitro inhibitory concentration against Leishmania amazonensis intracellular amastigotes; type: functional, organism-based
Method in brief: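 Swiss mouse peritoneal macrophages adhered 24 h at 37 °C, 5% CO₂, infected with stationary-phase L. amazonensis promastigotes (1:10) at 35 °C for 2 h, washed, held 24 h drug-free, then exposed to compound for 96 h. Bouin-fixed, Giemsa-stained; percentage of infected cells scored, IC₅₀ from hyperbolic inhibition function I = Imax·C/(IC₅₀+C).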

[4] = In vitro inhibitory concentration against Trypanosoma cruzi epimastigotes; type: functional
Method in brief: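 T. cruzi Y strain epimastigotes in liver infusion tryptose medium with 10% fetal bovine serum at 28 °C; exponential-phase parasites incubated with compound 96 h, counted by Neubauer hemocytometer. IC₅₀ from I = Imax·C/(IC₅₀+C), Imax 100%.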

Leishmania amazonensis [5] = experiment: (§1) Effect of compound on free sterol compositions of leishmania mexicana amazonensis promastigotes at a concentration of 0.1 uM; type: functional
Method in brief: (§2)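 L. mexicana amazonensis promastigotes grown in LIT medium with lactalbumin and 10% fetal calf serum at 26 °C without agitation; cultures started at 2 × 10⁶ cells/mL, drug added at 0.5–1 × 10⁷ cells/mL. Total lipids extracted, split into neutral and polar fractions by silicic acid chromatography, sterols analysed by gas-liquid chromatography; read-out is % 24-alkylated vs 24-nonalkylated sterols.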

[6] = Evaluated for its toxicity against KB cells; type: cell-based; conditions: Homo sapiens
Method in brief: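 KB cells seeded at 4 × 10⁴/mL in RPMI 1640 + 10% HIFCS, 24 h at 37 °C, 5% CO₂, then exposed to 300, 30, 3 and 0.3 μg/mL in triplicate for 72 h; podophyllotoxin positive control. AlamarBlue added for 2–4 h, fluorescence at EX/EM 530/585 nm; ED₅₀ relative to blanks and untreated controls.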

Leishmania amazonensis [7] = experiment: as §1; type: functional; method in brief: as §2; remark: listed apart in the source
Leishmania amazonensis [8] = experiment: Effect of compound on free sterol composition of leishmania mexicana amazonensis promastigotes at a concentration of 0 uM,; type: functional; method in brief: as §2
Leishmania amazonensis [9] = experiment: Effect of compound on free sterol compositions of leishmania mexicana amazonensis promastigotes at a concentration of 1.0 uM; type: functional; method in brief: as §2
Leishmania amazonensis [10] = experiment: Effect of compound on free sterol compositions of leishmania mexicana amazonensis promastigotes at a concentration of 0.01 uM; type: functional; method in brief: as §2
Leishmania amazonensis [11] = experiment: Effect on free sterol compositions of leishmania mexicana amazonensis promastigotes at a concentration of 0.1 uM; type: functional; method in brief: as §2

| Structure (SMILES) | IC50 (Leishmania donovani) [µM] | IC50 (Leishmania amazonensis [2]) [µM] | IC50 (Leishmania amazonensis [3]) [µM] | IC50 [1] [µM] | IC50 [4] [µM] | Effect (Leishmania amazonensis [5]) [%] | IC50 [6] [µM] | Effect (Leishmania amazonensis [7]) [%] | Effect (Leishmania amazonensis [8]) [%] | Effect (Leishmania amazonensis [9]) [%] | Effect (Leishmania amazonensis [10]) [%] | Effect (Leishmania amazonensis [11]) |
| --- | --- | --- | --- | --- | --- | --- | --- | --- | --- | --- | --- | --- |
| CC(O)(C1CCCCN1)[C@H]1CC[C@H]2[C@@H]3CCC4C[C@@H](O[Si](C)(C)C(C)(C)C)CC[C@]4(C)[C@H]3CC[C@]12C (some centres undefined) | > 58 | 1.09 | 0.02 | 50 | 0.6 | 8.5 | > 579 | <1 |  |  |  |  |
| CC(O)(c1ccccn1)[C@H]1CC[C@H]2[C@@H]3CCC4C[C@@H](O[Si](C)(C)C(C)(C)C)CC[C@]4(C)[C@H]3CC[C@]12C (some centres undefined) | > 59 | 1.88 | 1 | > 59 | 0.68 |  | > 586 |  |  |  |  |  |
| CCC(=O)N1CCCC(C(C)(O)[C@H]2CC[C@H]3[C@@H]4CCC5C[C@@H](O)CC[C@]5(C)[C@H]4CC[C@]23C)C1 (some centres undefined) | 37.9 |  |  | 64.6 |  | 11.7 | 336 |  |  | 49.7 |  |  |
| CCC(=O)N1CCCCC1C(C)(O)[C@H]1CC[C@H]2[C@@H]3CCC4C[C@@H](O)CC[C@]4(C)[C@H]3CC[C@]12C (some centres undefined) | 23.1 |  |  | 22.8 |  | 17.7 | 11.1 | 4.4 |  |  |  |  |
| CCC(=O)N1CCCCC1C(C)(O)[C@H]1CC[C@H]2[C@@H]3CCC4C[C@@H](O[Si](C)(C)C(C)(C)C)CC[C@]4(C)[C@H]3CC[C@]12C (some centres undefined) | > 52 | 10.3 | 8 | > 52 | 1 |  | > 520 |  |  |  |  |  |
| CCC(=O)N1CCCC(C(C)(O)[C@H]2CC[C@H]3[C@@H]4CCC5C[C@@H](O[Si](C)(C)C(C)(C)C)CC[C@]5(C)[C@H]4CC[C@]23C)C1 (some centres undefined) | > 52 | 1.21 | 1 | > 52 | 0.6 |  | > 520 |  |  |  |  |  |
| CC(O)(C1CCCNC1)[C@H]1CC[C@H]2[C@@H]3CCC4C[C@@H](O[Si](C)(C)C(C)(C)C)CC[C@]4(C)[C@H]3CC[C@]12C (some centres undefined) | 6.4 | 1.4 | 1 | 42.1 | 1.01 |  | 2.5 |  |  |  |  |  |

Further lines, with some results ahead:

| IC50 (Leishmania donovani) [µM] | IC50 (Leishmania amazonensis [2]) [µM] | IC50 (Leishmania amazonensis [3]) [µM] | Structure (SMILES) | IC50 [1] [µM] | IC50 [4] [µM] | Effect (Leishmania amazonensis [5]) [%] | IC50 [6] [µM] | Effect (Leishmania amazonensis [7]) [%] | Effect (Leishmania amazonensis [8]) [%] | Effect (Leishmania amazonensis [9]) [%] | Effect (Leishmania amazonensis [10]) [%] | Effect (Leishmania amazonensis [11]) |
| --- | --- | --- | --- | --- | --- | --- | --- | --- | --- | --- | --- | --- |
| 8.9 | 0.1 | 0.01 | CC(O)(C1CCCCN1)[C@H]1CC[C@H]2[C@@H]3CCC4C[C@@H](O)CC[C@]4(C)[C@H]3CC[C@]12C (some centres undefined) | 7.4 | 0.94 | 11.1 | 11.9 | 64.2 | 9.8 |  |  |  |
| 23.4 | 4.24 | 3 | CC(O)(c1cccnc1)[C@H]1CC[C@H]2[C@@H]3CCC4C[C@@H](O)CC[C@]4(C)[C@H]3CC[C@]12C (some centres undefined) | 13.3 | 0.62 | 12.4 | > 755 | 41.9 |  |  | 4.7 | 3.1% and 4.1% and 11.1% |
| > 55 |  |  | CC(O)(c1ccncc1Cl)[C@H]1CC[C@H]2[C@@H]3CCC4C[C@@H](O[Si](C)(C)C(C)(C)C)CC[C@]4(C)[C@H]3CCC12C (some centres undefined) | > 55 |  |  | 234 |  |  |  |  |  |
| 15 | 3.21 | 2 | CC(O)(c1ccncc1)[C@H]1CC[C@H]2[C@@H]3CCC4C[C@@H](O[Si](C)(C)C(C)(C)C)CC[C@]4(C)[C@H]3CC[C@]12C (some centres undefined) | 6.1 | 0.67 |  | 574 |  |  |  |  |  |
| 4.8 |  |  | CC(O)(C1CCCNC1)[C@H]1CC[C@H]2[C@@H]3CCC4C[C@@H](O)CC[C@]4(C)[C@H]3CC[C@]12C (some centres undefined) | 18 |  | 13.1 | 29.2 | 63.7 |  |  |  |  |
| > 69 |  |  | CC(O)(c1ccncc1Cl)[C@H]1CC[C@H]2[C@@H]3CCC4C[C@@H](O)CC[C@]4(C)[C@H]3CC[C@]12C (some centres undefined) | 50 |  |  | < 0.7 |  |  |  |  |  |
| 14.6 | 1.14 | 1 | CC(O)(c1ccccn1)[C@H]1CC[C@H]2[C@@H]3CCC4C[C@@H](O)CC[C@]4(C)[C@H]3CC[C@]12C (some centres undefined) | 32.9 | 1.03 | 15.5 | 11.3 | 1.6 |  |  |  |  |
| 13.9 | 1.75 | 1.5 | CC(O)(c1cccnc1)[C@H]1CC[C@H]2[C@@H]3CCC4C[C@@H](O[Si](C)(C)C(C)(C)C)CC[C@]4(C)[C@H]3CC[C@]12C (some centres undefined) | 51.2 | 1.2 |  | > 586 |  |  |  |  | 6.6% |
| 11.3 | 3.41 | 3 | CC(O)(c1ccncc1)[C@H]1CC[C@H]2[C@@H]3CCC4C[C@@H](O)CC[C@]4(C)[C@H]3CC[C@]12C (some centres undefined) | 35 | 0.68 |  | 30.7 |  |  |  |  |  |

Source: ChEMBL document CHEMBL1136803, “Azasterols as inhibitors of sterol 24-methyltransferase in Leishmania species and Trypanosoma cruzi” (J Med Chem, 2003)
